Source: PubChem BioAssay (several laboratories)
IDE inh: cellular human IDE inhibition; P14735; HEK cells, FAbetaB cleavage, fluorescence polarization; inhibition, % at 5.59 µM; 320,000 tested, 0.41% active;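 active = percent inhibition above the average of all tested compounds plus 3 SD, set per screening campaign, cut at about 16% in these data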;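 also: IDE supplied by intact live HEK cells; FP after avidin binding of uncleaved biotin substrate so inhibition keeps polarization high; 0% = DMSO wells and 100% = 60 µM reference IDE inhibitor Ii1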
HNF4A DNA FP: change in binding of human HNF4 alpha to DNA. P41235. HNF4a-FITC DNA binding, fluorescence polarization, 1 h. activity change, % at 10 µM. 360,000 tested, 0.3% active; in the data active = activity change above about 30%, passing the limit was not always enough
Target sequence (P41235 whole entry, looked up): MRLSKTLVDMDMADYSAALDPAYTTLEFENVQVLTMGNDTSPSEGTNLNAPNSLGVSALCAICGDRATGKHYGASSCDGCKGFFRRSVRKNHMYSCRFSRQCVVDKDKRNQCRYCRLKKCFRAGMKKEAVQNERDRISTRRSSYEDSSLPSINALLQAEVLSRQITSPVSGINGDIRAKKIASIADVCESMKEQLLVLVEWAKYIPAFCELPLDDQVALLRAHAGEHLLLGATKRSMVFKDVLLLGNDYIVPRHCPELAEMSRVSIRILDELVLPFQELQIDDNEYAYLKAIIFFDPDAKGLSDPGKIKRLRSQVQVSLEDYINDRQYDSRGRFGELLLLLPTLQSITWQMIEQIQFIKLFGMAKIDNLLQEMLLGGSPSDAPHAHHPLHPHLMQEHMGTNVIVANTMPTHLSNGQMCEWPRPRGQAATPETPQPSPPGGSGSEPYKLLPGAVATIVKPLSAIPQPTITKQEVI
IDE act: IDE (human) activation, cell-based | HEK cells, FAbeta-B cleavage, fluorescence polarization; 0% vehicle, 100% cell-free pure enzyme wells | 340,000 tested, 0.073% active | AID 493087 | activation, % at 5.96 µM;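 active = activation above the mean of all tested compounds plus 3 SD, set per screening campaign, cut at about 17% in these data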
TPT1 inhibitor: inhibitors of Candida albicans tRNA 2'-phosphotransferase TPT1; inhibition, % at 5 µM; recombinant caTPT1, FP RNA substrate dephosphorylation; 300,000 tested, 0.81% active;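 active = inhibition above the mean of all tested compounds plus 3 SD, set per screening campaign, cut at about 24% in these data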;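 also: plate controls were DMSO alone for no effect and ferristatin control at 100 nM for full effect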
Rpn11 block: inhibitors of human proteasome Rpn11; human 26S proteasome, Ub4-pepOG fluorescence polarization; 20S core pre-blocked with epoxomicin; inhibition, % at 20 µM; 360,000 tested, 0.59% active;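 active = inhibition at 20 µM, scaled to each plate's controls, above about 33%, limit read from the data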
CSN deneddyl inh: inhibitors of human CSN-mediated cullin deneddylation; Purified CSN, SCF-Nedd8-OG deneddylation, fluorescence polarization; inhibition, % at 12.5 µM; 360,000 tested, 0.38% active; AID 651999;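 active = pattern-corrected inhibition above about 35%, with an unprinted fluorescence ratio check between 0.5 and 1.5, limit read from the data, passing the limit was not always enough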;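 also: 0% = enzyme with substrate and 100% = substrate without enzyme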
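Assay system: Purified human Csn5 enzyme expressed in HEK293T cells | Amount: Enzyme 0.24 nM | Measured by: Fluorescence polarization readout | Medium: Tris/NaCl/DTT buffer, pH 7.5 | Compound dosing: One concentration, 12.5 µM, 0.25% DMSO | Times: 90 min incubation of compound, enzyme and substrate at room temperature | Control set: no-enzyme wells high, enzyme-with-substrate wells low | Read-out: % inhibition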
IDE cell inh cf: cellular human IDE inhibition, confirmation; AID 435028; inhibition, % at 5.59 µM; HEK cells, FAbetaB cleavage, fluorescence polarization; 1,200 tested, 51% active; shares compounds with IDE inh;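 active = mean inhibition across triplicate wells above the cutoff set by the earlier primary insulin-degrading enzyme screen, cut at about 16% in these data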;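 also: 0% = DMSO wells and 100% = 60 µM reference IDE inhibitor Ii1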
HEK293 tox: counter-screen for IDE inhibitors: cytotoxicity in HEK cells. shares compounds with IDE inh. inhibition, % at 5.59 µM. AID 449730. HEK293 cytotoxicity, ATP luminescence. 1,200 tested, 28% active; in the data active = inhibition above about 22%;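 also: 0% = vehicle wells and 100% = reference cytotoxic drug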
Numbers without * were called inactive; / = no result shown. The list is not random: actives were taken first. Their share in the collection is about 1.7%.

SMILES	IDE inh	HNF4A DNA FP	IDE act	TPT1 inhibitor	Rpn11 block	CSN deneddyl inh	IDE cell inh cf	HEK293 tox
Cc1cccc(C=Nc2ccc3c4c(cccc24)CC3)c1O	33*	9	-1	10	40	3	9	3
Brc1ccc2[nH]c3c(N4CCc5ccccc5C4)ncnc3c2c1	55*	/	/	5	/	/	41*	66*
Cn1c(/C=N/NC(=O)c2ccccc2Br)nc2ccccc21	20*	1	-17	-2	1	1	3	17
O=C(C(=Cc1ccc(F)cc1)C(=O)c1ccccc1)c1ccccc1	/	-3	/	/	-9	12	/	/
Cc1ccc2nc(/C(C#N)=C\c3cc(C)n(-c4cccc([N+](=O)[O-])c4)c3C)[nH]c2c1	4	1	-9	3	-6	6	/	/
COc1ccc2[nH]c3c(N4CCC(O)(c5cccc(C(F)(F)F)c5)CC4)ncnc3c2c1	23*	1	-5	-1	4	2	6	65*
O=c1c2ccccc2sn1-c1ccccc1	64*	4	-20	0	-7	-1	32*	98*
COc1ccc(C(=O)N/N=C/c2cc(Br)ccc2O)cc1OC	1	1	-2	1	7	21	/	/
CC(=O)N1CCN(C(=O)OC2CC3CC2[C@H]2CCCCN2C3=O)CC1 (stereo not given in full)	/	-6	/	/	/	-2	/	/
CCOC(=O)C1=CCN(S(=O)(=O)c2ccccc2F)C1c1cccc(C)c1 (stereo not given)	/	2	/	/	3	-4	/	/
CCOc1ccc(-c2c(C(=O)N/N=C/c3ccc(OC)cc3)nnn2-c2nonc2N)cc1	20*	0	4	1	-3	-2	4	7
Cc1cc2c(cc1C)-n1nnnc1C(N(C)CCc1ccccc1)C(=O)N2 (stereo not given)	/	4	/	/	/	1	/	/
N#C/C(=C\c1ccco1)c1nc2ccccc2s1	15	7	-6	10	11	1	/	/
COc1ccc2nc(N3CCN(C(=O)c4ccc5ncsc5c4)CC3)sc2c1	17*	2	-20	1	-2	-1	11	30*
CN(C)S(=O)(=O)c1cccc(-n2sc3ccccc3c2=O)c1	94*	5	-19	0	2	1	31*	52*
Cc1cccc(N2CCN(C(=O)CCNC(=O)Cn3ccc4ccccc4c3=O)CC2)c1C	17*	1	-11	0	2	6	8	15
CC(C)NC(=O)Nc1ccc2c(c1)C(=O)N([C@H](C)CO)C[C@H](C)[C@@H](CN(C)S(=O)(=O)c1ccc(F)cc1)O2	1	-2	7	/	-1	-6	/	/
C=CCN(C(=O)CSc1nc2[nH]ncc2c(=O)n1-c1ccccc1OC)c1ccccc1	18*	5	-13	7	-1	0	13	3
CC(=O)Nc1ccc(C2=NNC(=Nc3ccc(S(=O)(=O)N4CCOCC4)cc3)SC2)cc1	22*	6	-29	7	20	3	9	15
Cc1ccc2ccccc2c1C(O)c1ncc(-c2ccc(Cl)cc2)[nH]1 (stereo not given)	/	4	/	/	-14	0	/	/
COCn1c(-c2cccc(Br)c2)nc2ccccc21	17*	0	-14	1	-9	1	0	19
CSc1cccc(N2CC(C(=O)Nc3ccccc3N3CCCC3)CC2=O)c1 (stereo not given)	16*	5	-4	-2	4	0	6	7
CCc1ccc(NC(=O)C(C)Oc2nnc(-c3cccs3)c(-c3cccs3)n2)cc1 (stereo not given)	-4	-2	1	5	15	5	/	/
COc1ccc(OC)c(/C=C2\Oc3cc(OCC(=O)N4CC(O)C[C@H]4C(=O)O)ccc3C2=O)c1 (stereo not given in full)	9	0	-6	16	-4	4	/	/
COc1ccc(CN2C[C@H]3CON(C)[C@H]3C[C@H]2c2ccc(-c3ccccc3)cc2)cc1	/	0	/	/	6	1	/	/
SMILES	IDE inh	HNF4A DNA FP	IDE act	TPT1 inhibitor	Rpn11 block	CSN deneddyl inh	IDE cell inh cf	HEK293 tox
COCCNC(=O)C1CCCN(Cc2cccc(C#N)c2)CC1 (stereo not given)	/	-1	/	/	-1	2	/	/
O=C(CSc1nnc(-c2ccc(Br)cc2)o1)N1CCN(C(=O)c2ccco2)CC1	17*	-4	-15	2	-1	-2	9	6
COc1ccc(C)cc1S(=O)(=O)N(CC(=O)N1CCOCC1)c1cc(C)cc(C)c1	-2	-1	2	-4	2	0	/	/
S=C(NCc1ccco1)N1CCN(c2nc(-c3ccccc3)cs2)CC1	18*	-1	-9	0	14	6	7	10
N#C/C(=C\c1ccc(O)c(O)c1)C(=O)NCCCc1ccccc1	29*	-2	-37	13	4	2	38*	14
O=C(O)c1cccc(N2C(=O)c3ccc(C(=O)c4cccc([N+](=O)[O-])c4)cc3C2=O)c1	-4	-8	-1	1	1	-1	/	/
COc1cccc(C(=O)Nc2ccc(-c3nnc(-c4ccco4)o3)cc2)c1	22*	-2	-9	-1	4	-2	9	23*
CCN(CC)Cc1c(O)ccc2c1O/C(=C\C=C\c1ccccc1)C2=O	6	45	-3	12	/	37	/	/
COc1cc2ncnc(NCc3cccc(F)c3F)c2cc1OC	18*	5	-9	-2	-16	4	1	13
CO[C@H]1CN(C)C(=O)c2ccc(NC(=O)C3CCC3)cc2OC[C@H](C)N(Cc2ccccn2)C[C@@H]1C	/	1	/	/	/	-1	/	/
CC(=O)Cc1cc(O)c2ccccc2c1OC(=O)c1ccccc1	43*	-1	-6	-2	-1	3	37*	14
COc1cc(C2c3sc(=O)[nH]c3SC3C(=O)N(c4ccc(Br)cc4)C(=O)C32)ccc1O (stereo not given)	1	-1	2	0	5	1	/	/
O=C(CN1CCN(S(=O)(=O)c2ccc(Br)s2)CC1)NCC1CCCCC1	/	1	/	/	-1	2	/	/
O=C(Nc1ccc2nc(-c3cccs3)[nH]c2c1)c1cccs1	21*	-6	-4	0	-6	3	10	22*
COc1cc(NC(=O)CSc2nc3[nH]ncc3c(=O)n2-c2ccccc2C)cc(OC)c1OC	4	0	4	-2	1	0	/	/
CCOC(=O)c1c(CSc2ccccc2)n(C)c2cc(Br)c(OC)c(O)c12	5	2	0	0	0	1	/	/
O=C(NCCCN1CCOCC1)C(=O)N/N=C/c1cccc2ccccc12	16*	-3	6	-2	0	2	4	3
O=C(O)C1c2ccccc2C(=O)N(Cc2ccc(F)cc2)C1c1ccncc1 (stereo not given)	16*	3	/	-1	-5	-4	6	4
